The nature of data set [1]: Tmax in C3H/HeOuJ mouse at 10 mg/kg, po measured upto 24 hrs. Conditions: in vivo.
Data set [2] concerns Chlamydia trachomatis. Nature of the data set: Antibacterial activity against Chlamydia trachomatis 434/Bu serovar L2/ATCC VR-902B in HeLa 229 cells infected with cell lysates from 48 hrs at 1 uM compound treated HeLa 229 cells with Chlamydia trachomatis infection assessed as inhibition of reinfection and measured after 48 hrs post re-infection by DAPI staining based arrayscan automated microscopic method relative to control. Type of data set: functional, organism-based. In a few lines: (§1)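 HeLa 229 cells infected with C. trachomatis L2 EBs at MOI 0.3–0.5; compound added in RPMI 1 h post infection; 44–48 h, then water lysis. 10-fold serial dilutions of lysate reinfect fresh HeLa; 44–46 h, methanol fixed, anti-Chlamydia/FITC antibody plus DAPI stain, IFUs counted by automated microscopy; % IFU versus DMSO control; three independent experiments, duplicates.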

Data set [3] can be described thus: Cmax in C3H/HeOuJ mouse at 1 mg/kg, iv measured upto 24 hrs. Particulars: in vivo.
For data set [4], the system named is Chlamydia trachomatis. The experiment in a line: Antibacterial activity against Chlamydia trachomatis serovar D/ATCC VR-885 infected in C3H/HeJ mouse assessed as reduction in vaginal infection at 10 mg/kg, po BID administered 21 consecutive days by vaginal swab based immunostaining arrayscan automated microscopic method. Type of data set: functional, organism-based. Particulars: in the assay text read “7 consecutive days” for “21 consecutive days”. A digest of the protocol: (§2)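 Female C3H/HeJ mice given 2.4 mg medroxyprogesterone acetate s.c. 10 and 3 days before intravaginal infection (5000 CFU). Nine mice dosed by gavage 100 μL of 2.33 mg/mL emulsion, twice daily; vehicle and doxycycline groups. Vaginal swabs on days 2–21 titrated on HeLa cells, immunostained, counted by automated microscopy.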

Data set [5] in a line: Solubility of compound in PBS at 0.2 to 0.5 mg after 48 hrs by LC-MS/MS based shake flask method. Format: physicochemical.
Data set [6] is described as follows: Intrinsic clearance in human liver microsomes at 1 uM incubated for 5 to 60 mins in presence of NADPH by LC-MS/MS analysis. Format: ADME, Microsome. In a few lines:
(§3)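 Liver microsomes 0.5 mg/ml, compound 1 μM in 100 mM phosphate pH 7.4; started with 1 mM NADPH (final). Sampled 0–60 min, quenched in cold acetonitrile, parent remaining by LC-MS/MS; ln % remaining versus time fitted by linear regression.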
For orientation: Liver microsomes are vesicles of endoplasmic reticulum, rich in cytochrome P450 enzymes.

Data set [7] can be described thus: Fraction unbound in CD-1 mouse plasma at 10 uM incubated for 4 hrs by LC-MS/MS-based equilibrium dialysis method. Format: ADME, cell-free. A digest of the protocol: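 Rapid equilibrium dialysis: 10% CD-1 mouse plasma in isotonic buffer spiked to 10 μM compound, 1% DMSO final, against phosphate buffer pH 7.4; 37 °C, 900 rpm, 4 h. Matrix-matched samples precipitated with methanol, LC-MS/MS; fu corrected for plasma dilution.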
A general note: Equilibrium dialysis compares concentrations on both sides of a semipermeable membrane.

Data set [8] is described as follows: AUC (0 to infinity) in C3H/HeOuJ mouse at 10 mg/kg, po measured upto 24 hrs. Conditions: in vivo.
A short description of data set [9]: Efflux ratio of apparent permeability in human Caco2 cells at 1 uM after 15 to 60 mins by LC-MS/MS analysis. Type of data set: ADME, cell-based. Particulars: caco-2, 1 µM. A digest of the protocol:
(§4)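 Caco-2 monolayers (passage 94–105) used on day 21 on filter supports; 1 μM donor solution applied apical or basolateral, pH 7.4 both chambers, 37 °C, 500 rpm stirring. Receiver sampled at 15, 30, 60 min, donor at 60 min for mass balance; LC-MS/MS with warfarin internal standard.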

Data set [10] can be described thus: Toxicity in C3H/HeJ mouse infected with Chlamydia trachomatis serovar D/ATCC VR-885 assessed as vital signs at 10 mg/kg, po BID administered 21 consecutive days. Format: organism-based. Particulars: in vivo, in the assay text read “7 consecutive days” for “21 consecutive days”. In a few lines: as §2
Data set [11] is described as follows: Intrinsic clearance in mouse liver microsomes at 1 uM incubated for 5 to 60 mins in presence of NADPH by LC-MS/MS analysis. Type of data set: ADME, Microsome. A digest of the protocol: as §3
Data set [12] in a line: Cmax in C3H/HeJ mouse at 10 mg/kg, po measured upto 24 hrs. Format: ADME, organism-based. On the set-up: dose 10 mg/kg, route oral. Conditions: in vivo. In a few lines: (§5)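 Female C3H mice, three per dose and route; IV as 50 μL tail-vein injection in PBS with 10% cremophor, 5% EtOH, 4% DMSO; PO as 100 μL gavage in lipid-vehicle/water emulsion. Tail-vein blood at 10 min (IV) and 0.5–24 h; acetonitrile mixed, methanol extracted, LC-MS/MS against spiked blank blood standards; non-compartmental analysis, errors as SD.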

Data set [13] in a line: Volume of distribution at steady state in C3H/HeJ mouse at 1 mg/kg, iv measured upto 24 hrs. Particulars: in vivo. Format: ADME, organism-based. A digest of the protocol:
as §5

Data set [14] is described as follows: Half life in C3H/HeJ mouse at 1 mg/kg, iv measured upto 24 hrs. Type of data set: ADME, organism-based. Particulars: in vivo. A digest of the protocol: as §5
Data set [15] concerns Chlamydia trachomatis. Nature of the data set: Antibacterial activity against Chlamydia trachomatis 434/Bu serovar L2/ATCC VR-902B in HeLa 229 cells infected with cell lysates from 48 hrs at 2.5 uM compound treated HeLa 229 cells with Chlamydia trachomatis infection assessed as inhibition of reinfection and measured after 48 hrs post re-infection by DAPI staining based arrayscan automated microscopic method relative to control. Type of data set: functional, organism-based. A digest of the protocol:
as §1

Data set [16] in a line: AUC (0 to infinity) in C3H/HeOuJ mouse at 1 mg/kg, iv measured upto 24 hrs. Conditions: in vivo.
Data set [17] in a line: Apparent permeability from apical to basolateral side in human Caco2 cells at 1 uM after 15 to 60 mins by LC-MS/MS analysis. Conditions: caco-2, 1 µM. Format: ADME, cell-based. In a few lines:
as §4
(Passage across Caco-2 layers is used to estimate intestinal permeability.)

A short description of data set [18]: Oral bioavailability in C3H/HeOuJ mouse at 10 mg/kg measured upto 24 hrs. Conditions: in vivo.
Data set [19] can be described thus: Clearance in C3H/HeOuJ mouse at 1 mg/kg, iv measured upto 24 hrs. Conditions: in vivo.
The nature of data set [20]: Half life in C3H/HeOuJ mouse at 10 mg/kg, po measured upto 24 hrs. Conditions: in vivo.
The test system of data set [21] is HeLa 229. Nature of the data set: Cytotoxicity against human HeLa 229 cells assessed as cell viability at 10 uM after 48 hrs resazurin dye based fluorescence method relative to control. Conditions: hela 229, 48 h. A digest of the protocol: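 HeLa cells in colorless DMEM with 10% FBS, compound in 0.5% DMSO for 48 h; resazurin added, 3 h at 37 °C, 5% CO2, dark; fluorescence ex 535/em 595 nm; triplicate wells as percent of DMSO control.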

Values after ≈ are worked out from the molar mass of the structure shown. Active and inactive are the calls of the source. The calls are words filed in the database; no cut-off is given here.

In general, Tmax refers to the time at which the peak concentration occurs. Usually inhibition stands for the change of the read-out against control, counted positive when it falls. Usually Cmax stands for the highest concentration seen after dosing. The solubility (thermodynamic) is the concentration in solution at equilibrium with solid. Broadly, the AUC is the area under the concentration-time curve, a measure of exposure. Higher therefore signals high exposure. The Vdss is a proportionality between amount in the body and measured concentration, not a real space. High values mean wide distribution into tissue, low ones little distribution into tissue. A word on the Papp: it is the rate of passage across a membrane or cell layer, normalised by area and donor concentration. As for `CS(=O)(=O)Nc1c(Cc2cccc3ccccc23)cc(=O)n2c1SCC2C(=O)Nc1ccccc1` (racemic), in data set [1], the Tmax is 1 h. Also, the inhibition in data set [2] was 23%; in data set [15], 89%. Moreover, the Cmax in data set [3] stood at 1700 nM; in [12] it was 3700 nM. In addition, in data set [4], the outcome was inactive. The molecule further had a solubility (thermodynamic) at 48 h in [5] of 1.3 µM (≈ 0.657 µg/mL). The CLH in data set [6] was determined as 39 µL/min/mg; in data set [11], 59 µL/min/mg. The same molecule registered a Fu in [7] of 0.39%. Moreover, the AUC amounted to 20.3 µM·h in data set [8] and 4.8 µM·h in data set [16]. For the same molecule, the Ratio in data set [9] is listed as 2. For the same molecule, the Activity entry in data set [10] is on record as “Non-Toxic”; in data set [21], 94%. The molecule also returned a Vdss in [13] of 0.62 L/kg. Further, the figures for the t1/2 in data set [14] and in [20] were 5.3 h and 2.6 h, respectively. Moreover, in [17], the Papp turned out to be 30 ×10⁻⁶ cm/s. In addition, the F in data set [18] was 41%. Further, the CL in data set [19] worked out at 0.01 L/h.

These data come from ChEMBL document CHEMBL4373686, “Methyl sulfonamide substituents improve the pharmacokinetic properties of bicyclic 2-pyridone based Chlamydia trachomatis inhibitors” (Medchemcomm, 2019).
